The record followed here is ChEMBL document CHEMBL2163344, “Immunomodulatory properties of novel nucleotide oligomerization domain 2 (nod2) agonistic desmuramyldipeptides” (J Med Chem, 2012).

The target in data set [1] is T1, Toll-like receptor 7 (Homo sapiens) (UniProt Q9NYK1).
T1 sequence (whole entry): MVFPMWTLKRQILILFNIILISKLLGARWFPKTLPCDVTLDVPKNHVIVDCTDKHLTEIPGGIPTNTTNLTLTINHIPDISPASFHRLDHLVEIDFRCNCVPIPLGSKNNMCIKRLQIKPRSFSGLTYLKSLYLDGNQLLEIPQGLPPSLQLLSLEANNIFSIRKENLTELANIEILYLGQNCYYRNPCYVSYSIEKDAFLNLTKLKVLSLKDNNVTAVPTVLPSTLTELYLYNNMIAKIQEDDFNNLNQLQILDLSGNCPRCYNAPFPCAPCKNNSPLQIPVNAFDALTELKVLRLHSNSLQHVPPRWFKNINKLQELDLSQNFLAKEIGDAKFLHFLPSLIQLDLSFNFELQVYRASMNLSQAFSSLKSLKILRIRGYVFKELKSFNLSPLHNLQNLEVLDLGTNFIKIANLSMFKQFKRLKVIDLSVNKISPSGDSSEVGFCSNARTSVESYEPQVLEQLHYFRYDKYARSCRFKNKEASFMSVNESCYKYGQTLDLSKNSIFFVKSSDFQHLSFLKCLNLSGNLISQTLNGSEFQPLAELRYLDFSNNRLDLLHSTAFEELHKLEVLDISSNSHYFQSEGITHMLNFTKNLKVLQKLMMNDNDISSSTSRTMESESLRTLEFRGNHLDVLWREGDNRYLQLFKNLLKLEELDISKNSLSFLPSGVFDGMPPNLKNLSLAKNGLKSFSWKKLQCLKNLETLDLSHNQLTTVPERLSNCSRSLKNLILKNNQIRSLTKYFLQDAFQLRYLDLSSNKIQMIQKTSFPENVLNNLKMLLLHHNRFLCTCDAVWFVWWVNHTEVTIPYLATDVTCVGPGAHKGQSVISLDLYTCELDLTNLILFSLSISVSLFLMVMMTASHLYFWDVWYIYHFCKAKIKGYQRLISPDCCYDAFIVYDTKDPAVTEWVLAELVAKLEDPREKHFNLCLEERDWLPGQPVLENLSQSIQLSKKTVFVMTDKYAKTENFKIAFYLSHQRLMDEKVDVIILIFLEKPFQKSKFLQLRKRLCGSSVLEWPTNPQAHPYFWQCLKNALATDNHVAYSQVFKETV
As to the kind of experiment: Agonist activity at human TLR7 expressed in Ramos blue cells assessed as stimulation of NF-kB/AP-1 activity at 20 uM incubated for 18 hrs using quanti blue assay based SEAP reporter gene assay. Format: functional, cell-based. Summed up:
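Ramos-Blue control cells (TLR3/7/9 and Nod1, no Nod2; stable NF-κB/AP-1-inducible SEAP reporter) at 1 × 10^6 cells/mL, exposed 18 h to 20 μM compound. SEAP in supernatant read with QUANTI-Blue reagent (3 h, 37 °C), absorbance 640 nm; activity compared with untreated cells.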
(A reporter such as luciferase makes a cellular process visible.)

Data set [2] has as its system PBMC. Nature of the data set: Immunomodulatory activity in human PBMCs assessed as increase in PMA/ionomycin-induced IL10 release at 20 uM incubated for 18 hrs by multiplexed cytokine assay. Type of data set: functional, cell-based.
Data set [3] is described as follows: Cytotoxicity against human PBMCs assessed as residual metabolic activity at 20 uM after 18 hrs by MTS assay. Format: ADME, cell-based, PBMC. Conditions: read-out: Activity. Summed up:
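Ficoll-isolated human PBMC, 1 × 10^6 cells/mL in supplemented RPMI 1640 with 10% FBS, exposed 18 h to 20 μM compound (DMSO ≤0.1% final) in triplicate. Metabolic activity read by MTS (CellTiter 96 AQueous One) and expressed relative to vehicle-treated control.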

In data set [4] the target is Nucleotide-binding oligomerization domain-containing protein 2 (Homo sapiens) (UniProt Q9HC29). Nature of the data set: Agonist activity at human Nod2 expressed in HEK293-blue cells assessed as increase in NF-kappaB transcriptional activity at 20 uM incubated for 18 hrs using quanti blue assay based SEAP reporter gene assay. Format: functional, cell-based. The gist of the method:
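HEK-Blue Nod2 cells (HEK293 stably coexpressing human Nod2 and NF-κB-inducible SEAP) at 1 × 10^6 cells/mL, treated 18 h with 20 μM compound. Supernatant SEAP measured with QUANTI-Blue, 3 h at 37 °C, absorbance 640 nm. Duplicates in three independent experiments, compared with untreated cells.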

For data set [5], the system named is PBMC. Nature of the data set: Immunomodulatory activity in human PBMCs assessed as increase in PMA/ionomycin-induced IL8 release at 20 uM incubated for 4 to 40 hrs by multiplexed cytokine assay. Type of data set: functional, cell-based. The gist of the method: (§1)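 PBMC time course: 20 μM compound with PMA 3.33 ng/mL and ionomycin 500 nM. Supernatants collected at 4, 18 and 40 h and cytokines read by cytometric bead array. Compared with PMA/ionomycin-only control; two independent experiments in duplicate, two donors.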

For data set [6], the system named is PBMC. As to the kind of experiment: Immunomodulatory activity in human PBMCs assessed as increase in PMA/ionomycin-induced IL-1beta release at 20 uM by multiplexed cytokine assay. Conditions: TDE = time-dependent effect. Type of data set: functional, cell-based. The gist of the method: (§2)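 Ficoll-isolated human PBMC, 1 × 10^6 cells per well, treated with 20 μM compound (DMSO ≤0.1%) plus PMA 3.33 ng/mL and ionomycin 500 nM for 18 h at 37 °C, 5% CO2. Cell-free supernatant cytokines measured by CBA human inflammatory kit on a flow cytometer against recombinant standards. Reported as % of PMA/ionomycin-only release; duplicates, three experiments, three donors.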

The subject of data set [7] is PBMC. As to the kind of experiment: Immunomodulatory activity in human PBMCs assessed as increase in PMA/ionomycin-induced TNFalpha release incubated for 18 hrs by multiplexed cytokine assay. Type of data set: functional, cell-based. The gist of the method: as §2
The subject of data set [8] is PBMC. As to the kind of experiment: Immunomodulatory activity in human PBMCs assessed as increase in PMA/ionomycin-induced IL6 release incubated for 18 hrs by multiplexed cytokine assay. Format: functional, cell-based.
Data set [9] concerns PBMC. As to the kind of experiment: Immunomodulatory activity in human PBMCs assessed as increase in PMA/ionomycin-induced IL10 release at 0.2 to 200 uM incubated for 18 hrs by multiplexed cytokine assay. Type of data set: functional, cell-based. The gist of the method:
(§3)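 Human PBMC stimulated with PMA 3.33 ng/mL and ionomycin 500 nM plus compound at 0.2, 2, 20 or 200 μM for 18 h. Supernatant cytokines quantified by cytometric bead array. Compared with PMA/ionomycin-only cells; two independent experiments in duplicate, two donors, mean ± SD.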

Data set [10] has as its system PBMC. As to the kind of experiment: Immunomodulatory activity in human PBMCs assessed as increase in PMA/ionomycin-induced IL-12p70 release at 20 uM by multiplexed cytokine assay. Format: functional, cell-based. Conditions: TDE = time-dependent effect. Summed up:
as §2

The subject of data set [11] is PBMC. Nature of the data set: Immunomodulatory activity in human PBMCs assessed as increase in PMA/ionomycin-induced IL10 release at 20 uM incubated for 4 to 40 hrs by multiplexed cytokine assay. Format: functional, cell-based. The gist of the method: as §1
The test system of data set [12] is PBMC. Nature of the data set: Immunomodulatory activity in human PBMCs assessed as increase in PMA/ionomycin-induced IL8 release at 0.2 to 200 uM incubated for 18 hrs by multiplexed cytokine assay. Format: functional, cell-based. The gist of the method:
as §3

Data set [13] deals with PBMC. As to the kind of experiment: Immunomodulatory activity in human PBMCs assessed as increase in PMA/ionomycin-induced IL6 release at 20 uM by multiplexed cytokine assay. Format: functional, cell-based. The settings on record: TDE = time-dependent effect. The gist of the method:
as §2

The test system of data set [14] is PBMC. As to the kind of experiment: Immunomodulatory activity in human PBMCs assessed as increase in PMA/ionomycin-induced IL-1beta release incubated for 18 hrs by multiplexed cytokine assay. Type of data set: functional, cell-based.
The test system of data set [15] is PBMC. Nature of the data set: Immunomodulatory activity in human PBMCs assessed as increase in PMA/ionomycin-induced IL-12p70 release incubated for 18 hrs by multiplexed cytokine assay. Type of data set: functional, cell-based.
Data set [16] has as its system PBMC. As to the kind of experiment: Immunomodulatory activity in human PBMCs assessed as increase in PMA/ionomycin-induced TNFalpha release at 20 uM by multiplexed cytokine assay. Format: functional, cell-based. The settings on record: TDE = time-dependent effect. Summed up:
as §2

SMILES strings stand for the structures. Activity calls are given as the source filed them. No cut-off for these calls is given here.

Chain of Nucleotide-binding oligomerization domain-containing protein 2 (Homo sapiens) (Q9HC29 whole entry, the tested form may be a part): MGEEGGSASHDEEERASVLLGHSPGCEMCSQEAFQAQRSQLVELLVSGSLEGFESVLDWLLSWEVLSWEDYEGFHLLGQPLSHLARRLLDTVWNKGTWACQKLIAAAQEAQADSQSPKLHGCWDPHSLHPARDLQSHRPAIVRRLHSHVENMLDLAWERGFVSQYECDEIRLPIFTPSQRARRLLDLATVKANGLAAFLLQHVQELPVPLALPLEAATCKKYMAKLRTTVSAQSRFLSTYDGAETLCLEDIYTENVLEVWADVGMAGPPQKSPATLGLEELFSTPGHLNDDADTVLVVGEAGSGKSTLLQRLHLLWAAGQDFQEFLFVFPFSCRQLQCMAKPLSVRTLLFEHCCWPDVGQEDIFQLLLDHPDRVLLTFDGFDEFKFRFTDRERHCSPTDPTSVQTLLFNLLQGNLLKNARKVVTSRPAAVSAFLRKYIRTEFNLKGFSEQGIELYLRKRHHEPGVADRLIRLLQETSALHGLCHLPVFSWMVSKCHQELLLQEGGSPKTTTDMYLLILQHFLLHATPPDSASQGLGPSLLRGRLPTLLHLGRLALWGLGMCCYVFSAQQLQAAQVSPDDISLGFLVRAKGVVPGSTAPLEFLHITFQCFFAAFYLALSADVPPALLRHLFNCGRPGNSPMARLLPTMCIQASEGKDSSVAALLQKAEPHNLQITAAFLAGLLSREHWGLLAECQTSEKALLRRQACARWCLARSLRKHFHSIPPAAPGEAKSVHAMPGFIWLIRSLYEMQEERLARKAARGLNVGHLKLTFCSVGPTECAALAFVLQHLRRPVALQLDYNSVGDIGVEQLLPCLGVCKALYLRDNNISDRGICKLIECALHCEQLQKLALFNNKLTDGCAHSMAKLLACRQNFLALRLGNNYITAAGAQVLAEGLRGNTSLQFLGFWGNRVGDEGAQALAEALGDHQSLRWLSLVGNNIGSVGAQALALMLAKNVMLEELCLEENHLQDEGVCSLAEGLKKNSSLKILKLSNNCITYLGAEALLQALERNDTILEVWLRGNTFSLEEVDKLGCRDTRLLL

Consider `CCOC(=O)CC[C@@H](NC(=O)[C@H](C)NC(=O)CCCCN1C(=O)c2ccccc2S1(=O)=O)C(N)=O`, for which the result in data set [1], in data set [2] and in data set [4] was inactive. In addition, the viability at 18 h, 20 µM in data set [3] was at least 90%.
In the case of `CCOC(=O)CC[C@@H](NC(=O)[C@H](C)NC(=O)COCCN1C(=O)c2ccccc2S1(=O)=O)C(N)=O`, the result in data set [1], in data set [2] and in data set [4] was inactive. For the same molecule, the viability at 18 h, 20 µM in data set [3] was at least 90%.
`CCOC(=O)CC[C@@H](NC(=O)[C@H](C)NC(=O)COCCN1C(=O)c2ccccc2S1(=O)=O)C(=O)OCC`: the result in [1] and in data set [2] was inactive. Moreover, the viability at 18 h, 20 µM in data set [3] is at least 90%.
`CCOC(=O)CC[C@@H](NC(=O)[C@H](C)NC(=O)CNC(=O)c1cc2ccccc2[nH]1)C(=O)OCC`: the outcome in [5], in [1], in data set [9], in [2], in data set [11] and in [12] was inactive. The Activity result in [6] is “tde”; in data set [7], “Dose-dependent effect”; in [8], “Dose-dependent effect”; in [10], “tde”; in data set [13] it was “tde”; in data set [14] it was “Dose-dependent effect”. Also, the Activity result is “Dose-dependent effect” in data set [15] and “tde” in [16]. The viability at 18 h, 20 µM in [3] was at least 90%. Moreover, the result in data set [4] was Active.
Turning to `CCCCOC(=O)[C@@H](CCC(N)=O)NC(=O)[C@H](C)NC(=O)[C@@H](C)O[C@H]1[C@H](O)[C@@H](CO)OC(O)[C@@H]1NC(C)=O` (some centres undefined) [MURABUTIDE], the outcome in data set [5], in [1], in [9], in data set [2], in [11] and in [12] was inactive. Besides, the Activity result in [6] was “tde”; in [7] it was “Dose-dependent effect”; in [8] it was “Dose-dependent effect”; in data set [10], “tde”; in data set [13], “tde”; in data set [14], “Dose-dependent effect”. Also, the Activity entry was “Dose-dependent effect” in data set [15] and “tde” in data set [16]. Also, in [3], the viability at 18 h, 20 µM was at least 90%. Also, in data set [4], the result was Active.
For the molecule `CCOC(=O)CC[C@@H](NC(=O)[C@H](C)NC(=O)CCCCN1C(=O)c2ccccc2S1(=O)=O)C(=O)OCC`, the result in data set [1] and in data set [2] was inactive. Also, the viability at 18 h, 20 µM in [3] is at least 90%.
On to `CCOC(=O)CC[C@@H](NC(=O)[C@H](C)NC(=O)C1=C2c3ccccc3S(=O)(=O)N2CCC1)C(=O)OCC`, for which the result in [1] and in data set [2] was inactive. Besides, the viability at 18 h, 20 µM in data set [3] was at least 90%. Also, the outcome in [4] was Active.
Consider `CCOC(=O)CC[C@@H](NC(=O)[C@H](C)NC(=O)CNC(=O)c1cc2ccccc2[nH]1)C(N)=O`, for which the result in data set [1], in data set [2] and in [4] was inactive. Moreover, the viability at 18 h, 20 µM in data set [3] was at least 90%.
